Reference: ChEMBL document CHEMBL1139130, “New C-5 substituted pyrrolotriazine dual inhibitors of EGFR and HER2 protein tyrosine kinases” (Bioorg Med Chem Lett, 2007)

What was measured:
[1] = tested on: A2780; assay: Antiproliferative activity against human A2780 cells; type: functional, cell-based
[2] = target: Receptor tyrosine-protein kinase erbB-2 (Homo sapiens, UniProt P04626); assay: Inhibition of human recombinant cytoplasmic HER2 kinase expressed in Sf9 cells
[3] = tested on: NCI-N87; assay: Antiproliferative activity against human N87 cells; type: functional, cell-based
[4] = target: Epidermal growth factor receptor (Homo sapiens, UniProt P00533)
[5] = tested on: Liver; assay: Metabolic stability in mouse liver microsomes assessed as rate of metabolism per mg protein at 3 uM after 10 mins; type: ADME, Microsome
Summary of the method: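 Test compound at 3 µM incubated 10 min with mouse liver microsomes plus NADPH. Rate of metabolism expressed as nmol min⁻¹ mg protein⁻¹.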

[6] = tested on: HT-29; assay: Antiproliferative activity against human HT29 cells

Epidermal growth factor receptor, sequence (P00533 whole entry): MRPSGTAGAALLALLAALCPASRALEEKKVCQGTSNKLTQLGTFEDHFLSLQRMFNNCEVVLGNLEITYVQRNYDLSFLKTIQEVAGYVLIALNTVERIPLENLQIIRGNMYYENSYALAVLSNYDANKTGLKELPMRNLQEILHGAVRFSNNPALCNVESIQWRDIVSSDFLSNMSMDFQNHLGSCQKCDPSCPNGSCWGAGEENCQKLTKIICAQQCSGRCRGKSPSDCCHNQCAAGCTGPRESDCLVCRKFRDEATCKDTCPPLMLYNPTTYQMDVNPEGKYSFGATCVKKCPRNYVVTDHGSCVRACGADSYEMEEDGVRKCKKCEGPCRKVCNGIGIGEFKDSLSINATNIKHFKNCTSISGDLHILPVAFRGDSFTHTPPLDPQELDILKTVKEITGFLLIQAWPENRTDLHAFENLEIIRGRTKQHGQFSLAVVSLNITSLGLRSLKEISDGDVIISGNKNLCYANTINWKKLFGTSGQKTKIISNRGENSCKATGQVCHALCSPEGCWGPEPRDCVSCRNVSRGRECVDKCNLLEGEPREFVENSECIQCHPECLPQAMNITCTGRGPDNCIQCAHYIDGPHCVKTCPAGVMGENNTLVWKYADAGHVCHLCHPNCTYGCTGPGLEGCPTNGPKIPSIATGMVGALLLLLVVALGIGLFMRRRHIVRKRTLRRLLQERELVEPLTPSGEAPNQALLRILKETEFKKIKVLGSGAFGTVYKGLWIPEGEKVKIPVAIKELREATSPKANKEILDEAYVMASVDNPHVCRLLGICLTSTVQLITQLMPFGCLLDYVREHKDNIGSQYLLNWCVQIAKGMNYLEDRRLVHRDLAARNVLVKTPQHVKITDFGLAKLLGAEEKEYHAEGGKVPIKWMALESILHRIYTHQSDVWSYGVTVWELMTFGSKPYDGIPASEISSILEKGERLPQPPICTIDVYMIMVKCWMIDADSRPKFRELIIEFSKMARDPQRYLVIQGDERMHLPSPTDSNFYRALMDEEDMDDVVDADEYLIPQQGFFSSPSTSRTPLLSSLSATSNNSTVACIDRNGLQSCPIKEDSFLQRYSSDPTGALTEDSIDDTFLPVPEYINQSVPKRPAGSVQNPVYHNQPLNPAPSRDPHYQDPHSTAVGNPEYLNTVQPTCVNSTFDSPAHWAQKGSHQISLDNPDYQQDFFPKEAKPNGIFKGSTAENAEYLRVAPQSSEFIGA
Receptor tyrosine-protein kinase erbB-2, sequence (P04626 whole entry): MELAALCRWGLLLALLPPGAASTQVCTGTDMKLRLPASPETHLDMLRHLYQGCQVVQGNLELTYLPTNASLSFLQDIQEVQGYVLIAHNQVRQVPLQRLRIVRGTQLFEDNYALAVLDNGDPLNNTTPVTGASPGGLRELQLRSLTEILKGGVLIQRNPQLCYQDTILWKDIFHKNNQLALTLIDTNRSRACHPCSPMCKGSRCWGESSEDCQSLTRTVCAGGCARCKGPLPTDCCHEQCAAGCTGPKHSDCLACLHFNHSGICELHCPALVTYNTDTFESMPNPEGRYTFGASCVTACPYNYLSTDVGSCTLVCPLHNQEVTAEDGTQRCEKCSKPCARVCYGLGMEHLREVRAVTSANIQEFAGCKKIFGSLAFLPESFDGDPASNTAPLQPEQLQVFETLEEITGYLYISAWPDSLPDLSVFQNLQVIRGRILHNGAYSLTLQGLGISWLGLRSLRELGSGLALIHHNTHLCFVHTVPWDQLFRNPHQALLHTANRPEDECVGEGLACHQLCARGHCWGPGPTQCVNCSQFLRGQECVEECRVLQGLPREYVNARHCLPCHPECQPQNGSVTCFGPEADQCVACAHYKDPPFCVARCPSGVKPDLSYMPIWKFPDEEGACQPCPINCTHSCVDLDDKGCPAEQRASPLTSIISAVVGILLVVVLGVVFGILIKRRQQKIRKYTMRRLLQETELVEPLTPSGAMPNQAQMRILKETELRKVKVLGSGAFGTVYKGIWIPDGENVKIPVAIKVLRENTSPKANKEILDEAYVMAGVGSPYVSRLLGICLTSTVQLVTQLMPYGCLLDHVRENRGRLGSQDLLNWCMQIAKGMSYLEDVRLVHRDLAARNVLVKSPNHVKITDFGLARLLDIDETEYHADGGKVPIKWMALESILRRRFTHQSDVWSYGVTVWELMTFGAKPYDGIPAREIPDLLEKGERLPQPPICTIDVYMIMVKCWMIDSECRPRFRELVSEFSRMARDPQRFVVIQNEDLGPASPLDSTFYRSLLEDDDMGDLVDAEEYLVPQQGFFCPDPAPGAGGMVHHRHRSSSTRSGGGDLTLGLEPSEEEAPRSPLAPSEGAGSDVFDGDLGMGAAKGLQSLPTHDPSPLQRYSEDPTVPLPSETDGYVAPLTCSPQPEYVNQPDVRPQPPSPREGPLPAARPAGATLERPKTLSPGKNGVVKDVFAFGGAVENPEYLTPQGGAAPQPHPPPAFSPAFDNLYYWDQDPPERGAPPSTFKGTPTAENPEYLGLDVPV

Row | SMILES | IC50 [1] [µM] | IC50 [2] [µM] | IC50 [3] [µM] | IC50 [4] [µM] | Stability [5] [nmol/min/mg] | IC50 [6] [µM]
1 | NC(=O)COCc1ccn2ncnc(Nc3ccc4c(cnn4Cc4cccc(F)c4)c3)c12 | > 10 | 0.11 | 1.7 | 0.14 | – | –
2 | c1ccc(Cn2ncc3cc(Nc4ncnn5ccc(COC[C@@H]6CNCCO6)c45)ccc32)nc1 | – | 0.38 | 0.24 | 0.5 | – | –
3 | COCCOCc1ccn2ncnc(Nc3ccc4c(cnn4Cc4cccc(F)c4)c3)c12 | – | 0.42 | – | – | – | –
4 | CN(C)CCCOCc1ccn2ncnc(Nc3ccc4c(cnn4Cc4cccc(F)c4)c3)c12 | – | 0.56 | – | 0.62 | 0.12 | –
5 | Cc1ccn2ncnc(Nc3ccc(OCc4cccc(F)c4)c(Cl)c3)c12 | – | 0.43 | – | 0.25 | – | –
6 | Fc1cccc(Cn2ncc3cc(Nc4ncnn5ccc(COCC6CCNCC6)c45)ccc32)c1 | 4.9 | 0.12 | 0.72 | 0.13 | – | –
7 | Fc1cccc(Cn2ncc3cc(Nc4ncnn5ccc(COCC6CNCCOC6)c45)ccc32)c1 (stereo not given) | > 10 | 0.14 | 2 | 0.21 | – | –
8 | C[C@@H](c1cccc(F)c1)n1ncc2cc(Nc3ncnn4ccc(COC[C@@H]5CNCCO5)c34)ccc21 | – | 0.51 | – | 0.4 | – | –
9 | Cc1ccn2ncnc(Nc3ccc4[nH]ncc4c3)c12 | – | > 1 | – | 0.21 | – | –
10 | NCCCOCc1ccn2ncnc(Nc3ccc4c(cnn4Cc4cccc(F)c4)c3)c12 | 7.4 | 0.06 | 0.64 | 0.064 | 0.01 | –
11 | O=C(O)COCc1ccn2ncnc(Nc3ccc4c(cnn4Cc4cccc(F)c4)c3)c12 | > 10 | 0.018 | > 10 | 0.03 | – | –
12 | Fc1cccc(Cn2ncc3cc(Nc4ncnn5ccc(COC[C@@H]6COCCN6)c45)ccc32)c1 | > 10 | 0.59 | 3 | 0.64 | – | –
13 | NCCOCc1ccn2ncnc(Nc3ccc4c(cnn4Cc4cccc(F)c4)c3)c12 | 8.3 | – | 1.7 | – | – | –
14 | Cc1ccn2ncnc(Nc3ccc4c(cnn4Cc4cccc(F)c4)c3)c12 | – | 0.088 | 0.38 | 0.081 | 0.14 | > 10
15 | Cc1ccn2ncnc(Nc3ccc4c(cnn4Cc4ccccc4)c3)c12 | – | 0.11 | – | 0.086 | – | –
16 | COCc1ccn2ncnc(Nc3ccc4c(cnn4Cc4cccc(F)c4)c3)c12 | – | 0.42 | – | 0.34 | 0.24 | –
